# Experimental data reported in article PMC6282584 (Chemmedchem, 2018).
# Experiments:
# PR [1] = biological target: T1, PR (Oryctolagus cuniculus, UniProt P06186); assay: Endometrial transformation in rabbits; assay type: in vivo, rabbit; settings: p.o., with progesterone, McPhail index 1 or 1.5
# T1 sequence (P06186 1-930): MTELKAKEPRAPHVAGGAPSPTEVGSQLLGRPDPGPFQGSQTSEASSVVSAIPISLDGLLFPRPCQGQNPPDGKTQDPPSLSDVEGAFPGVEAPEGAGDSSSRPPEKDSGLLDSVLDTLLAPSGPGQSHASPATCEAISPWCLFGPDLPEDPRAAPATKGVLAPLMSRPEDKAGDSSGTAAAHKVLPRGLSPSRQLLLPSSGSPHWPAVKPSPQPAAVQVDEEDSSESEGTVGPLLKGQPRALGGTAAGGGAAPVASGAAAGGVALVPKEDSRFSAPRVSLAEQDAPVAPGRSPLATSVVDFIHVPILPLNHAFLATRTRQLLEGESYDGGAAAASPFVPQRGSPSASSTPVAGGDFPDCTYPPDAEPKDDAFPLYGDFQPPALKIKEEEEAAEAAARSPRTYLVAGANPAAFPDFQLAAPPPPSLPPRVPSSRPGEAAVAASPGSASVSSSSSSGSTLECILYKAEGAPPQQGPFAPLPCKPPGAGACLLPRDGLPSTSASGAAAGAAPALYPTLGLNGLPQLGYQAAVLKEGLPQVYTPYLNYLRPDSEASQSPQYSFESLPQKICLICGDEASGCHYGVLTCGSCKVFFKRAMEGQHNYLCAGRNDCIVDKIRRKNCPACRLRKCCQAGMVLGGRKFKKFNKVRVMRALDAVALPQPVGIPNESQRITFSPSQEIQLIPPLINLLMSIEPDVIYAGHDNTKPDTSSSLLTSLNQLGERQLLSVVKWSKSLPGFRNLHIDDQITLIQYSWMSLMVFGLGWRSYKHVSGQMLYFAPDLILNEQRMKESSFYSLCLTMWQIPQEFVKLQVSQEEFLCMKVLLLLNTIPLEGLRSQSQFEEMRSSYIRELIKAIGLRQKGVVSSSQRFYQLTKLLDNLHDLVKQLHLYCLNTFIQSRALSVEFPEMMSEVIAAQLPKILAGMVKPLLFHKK
# Procedure, shortened: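 Juvenile New Zealand white rabbits (35–42 days old, 900–1300 g) were primed with 17β-estradiol, […] s.c., on Days 1–4. For the antagonist test, animals were randomized (n=4) on Days 7–10 to 0.2 mg kg−1 day−1 progesterone s.c. plus test compound p.o. Autopsy was on Day 11. Glandular differentiation was scored by light microscopy as McPhail index 1–4. Full efficacy meant every animal in the group scored 1 or 1.5.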
# PR [2] = biological target: T2, PR (Rattus norvegicus, UniProt Q63449); assay: Termination of early pregnancy in rats; assay type: in vivo; settings: p.o., n=6
# T2 sequence (Q63449 1-923): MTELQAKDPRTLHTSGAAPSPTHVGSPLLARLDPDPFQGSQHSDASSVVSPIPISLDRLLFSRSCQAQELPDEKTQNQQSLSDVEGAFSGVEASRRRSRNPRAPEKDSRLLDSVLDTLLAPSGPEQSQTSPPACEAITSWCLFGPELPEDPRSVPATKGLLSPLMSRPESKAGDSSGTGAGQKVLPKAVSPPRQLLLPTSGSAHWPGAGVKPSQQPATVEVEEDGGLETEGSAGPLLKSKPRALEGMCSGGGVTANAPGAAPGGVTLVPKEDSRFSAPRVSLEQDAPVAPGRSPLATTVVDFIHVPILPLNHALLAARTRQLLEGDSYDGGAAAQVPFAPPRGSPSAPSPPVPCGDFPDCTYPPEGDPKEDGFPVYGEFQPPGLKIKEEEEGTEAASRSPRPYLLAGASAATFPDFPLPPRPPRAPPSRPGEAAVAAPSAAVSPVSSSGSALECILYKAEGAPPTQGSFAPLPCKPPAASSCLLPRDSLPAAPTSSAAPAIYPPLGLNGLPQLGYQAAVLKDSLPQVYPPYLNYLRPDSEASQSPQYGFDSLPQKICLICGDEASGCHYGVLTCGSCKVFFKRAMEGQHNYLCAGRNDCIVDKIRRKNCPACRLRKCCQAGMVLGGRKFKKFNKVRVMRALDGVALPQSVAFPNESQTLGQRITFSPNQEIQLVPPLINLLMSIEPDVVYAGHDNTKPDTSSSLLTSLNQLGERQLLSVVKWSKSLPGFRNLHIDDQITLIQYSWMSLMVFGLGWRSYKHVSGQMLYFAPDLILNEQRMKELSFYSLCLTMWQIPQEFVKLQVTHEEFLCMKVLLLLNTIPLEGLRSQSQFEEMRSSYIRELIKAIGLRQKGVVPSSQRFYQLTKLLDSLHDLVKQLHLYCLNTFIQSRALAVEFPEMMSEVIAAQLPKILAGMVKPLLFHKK
# Procedure, shortened: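 Wistar rats (100–230 g) were randomized on Days 5–7 post-coitum (n=6 per group). They received test compound at several doses s.c. or p.o., or vehicle (benzyl benzoate/castor oil 1+4 v/v, or 85 mg polyoxyethylene-(50)-stearate in 100 mL 0.9 % NaCl). Autopsy was on Day 9. Full efficacy meant all animals lacked implantation sites or had only regressed or hemorrhagic sites.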
# [3] = Determination of lonaprisan and its metabolites in human serum; assay type: in vivo; settings: single oral 200 mg lonaprisan
# Procedure, shortened: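 Serum was sampled from volunteers after a single oral dose of the parent steroid. Concentration–time profiles of the parent and three metabolites were measured by LC–MS/MS with external calibration against authentic reference compounds. PK parameters were then calculated. Each metabolite AUC(0–∞) was expressed as % of parent AUC and as a share of the summed AUC of drug-related compounds.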
smiles,measurement,setting,value
CC(=O)c1ccc([C@H]2C[C@@]3(C)[C@@H](CC[C@@]3(O)C(F)(F)C(F)(F)F)[C@@H]3CCC4=CC(=O)CCC4=C32)cc1 [lonaprisan],"Dose of full efficacy, endometrial transformation in rabbits",PR [1],1.0 mg/kg
same,"Dose of full efficacy, termination of early pregnancy in rats",PR [2],0.5 mg/kg
same,Relative contribution to sum of AUC of drug-related compounds,[3],6%
